# Measurements: PMC6045484 (ACS Omega, 2018)
# Tests used:
# [1] = tested on: SK-MEL, KB, BT-549, SK-OV-3, VERO and LLC-PK1 cells; experiment: cytotoxicity, neutral red uptake assay; assay type: cell-based, mammalian; conditions: highest test concentration 4760 ng/mL
# Procedure, shortened: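 Cells seeded at 25 000/well and allowed 24 h to reach confluence. Test compound was then added and incubated 48 h. Viable cells were counted by a modified neutral red uptake method. The panel was four human cancer lines and two noncancerous mammalian kidney lines. Doxorubicin served as positive control and DMSO as negative control.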
# [2] = tested on: M. intracellulare (ATCC23068); experiment: in vitro antibacterial activity, modified alamarBlue procedure; assay type: cell-based, Mycobacterium intracellulare
# Procedure, shortened: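 Modified alamarBlue microplate method. Test compound serially diluted in 20% DMSO/saline, duplicate wells, up to 20 μg/mL. Inoculum 2.0 × 10^6 CFU/mL in Middlebrook 7H9 with OADC, pH 7.3, containing 5% alamarBlue. Incubated 70–74 h at 37 °C, 10% CO2; fluorescence 544ex/590em read before and after. MIC: no blue-to-pink change. MBC by subculturing blue wells on agar. Ciprofloxacin control.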
# [3] = tested on: A. fumigatus ATCC 90906; experiment: in vitro antifungal activity; assay type: cell-based, Aspergillus fumigatus
# Procedure, shortened: (§1)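 Modified NCCLS broth method in Sabouraud dextrose. Inoculum set by OD630 to 1.5 × 10^3 CFU/mL. Test compound serially diluted in 20% DMSO/saline, duplicate wells, up to 20 μg/mL. Incubated 70–74 h at 35 °C; 530 nm read before and after. IC50 is 50% growth inhibition; MIC is no detectable growth. MFC from clear wells subcultured on agar. Amphotericin B control.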
# [4] = tested on: P. falciparum (W2); experiment: in vitro antimalarial activity, plasmodial LDH; assay type: cell-based, Plasmodium falciparum
# Procedure, shortened: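 P. falciparum-infected erythrocytes (2% parasitemia, 2% hematocrit) in RPMI 1640 with 10% human serum and 60 μg/mL amikacin. Exposed to test compound dilutions for 72 h at 37 °C under 90% N2/5% O2/5% CO2. LDH measured with Malstat reagent (30 min, room temperature), then NBT/PES for 1 h in the dark, stopped with 5% acetic acid, read at 650 nm. IC50 from dose-response curves.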
# [5] = tested on: C. albicans ATCC90028; experiment: in vitro antifungal activity; assay type: cell-based, Candida albicans
# Procedure, shortened: as §1
# [6] = tested on: SA (ATCC29213); experiment: in vitro antibacterial activity; assay type: cell-based; conditions: Staphylococcus aureus
# Procedure, shortened: (§2)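 Test compound serially diluted in 20% DMSO/saline and plated in duplicate, up to 20 μg/mL. Inoculum in cation-adjusted Mueller–Hinton broth, pH 7.3, set by OD630 to 5 × 10^5 CFU/mL. Incubated 16–20 h at 35 °C; 530 nm read before and after. IC50 is 50% growth inhibition; MIC is no detectable growth. MBC from clear wells subcultured on agar. Ciprofloxacin control.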
# [7] = tested on: L. donovani promastigotes; experiment: in vitro antileishmanial activity, alamarBlue assay; assay type: cell-based, Leishmania donovani; conditions: Leishmania donovani, 48 h
# [8] = tested on: P. berghei (sensitive strain); experiment: blood-schizontocidal activity against P. berghei infection in mice; assay type: in vivo, Plasmodium berghei; conditions: Swiss mice
# Procedure, shortened: (§3)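 Swiss mice of either sex (about 15–20 g, same age), six per group, inoculated intraperitoneally on day 0 with 1 × 10^7 infected erythrocytes from a donor mouse. Oral test compound at 100, 50, 25 or 10 mg/kg, CQ diphosphate (10 mg/kg/day × 4) or vehicle started 4 h later, on D0 to D+3. Giemsa tail-blood smears on D+4 and D+7. Curative: parasites eliminated, no relapse, all mice surviving to D+60.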
# [9] = tested on: multidrug-resistant P. yoelii nigeriensis; experiment: blood-schizontocidal activity against P. yoelii nigeriensis infection in mice; assay type: in vivo, Plasmodium yoelii nigeriensis; conditions: Swiss mice
# Procedure, shortened: as §3
# [10] = tested on: MRSA (ATCC33591); experiment: in vitro antibacterial activity; assay type: cell-based, methicillin-resistant Staphylococcus aureus
# Procedure, shortened: as §2
# [11] = tested on: C. neoformans ATCC90113; experiment: in vitro antifungal activity; assay type: cell-based, Cryptococcus neoformans
# Procedure, shortened: as §1
# [12] = tested on: P. falciparum (D6); experiment: in vitro antimalarial activity, plasmodial LDH; assay type: cell-based, Plasmodium falciparum
# [13] = tested on: C. glabrata ATCC90030; experiment: in vitro antifungal activity; assay type: cell-based, Candida glabrata
# Procedure, shortened: as §1
# [14] = tested on: C. krusei ATCC6258; experiment: in vitro antifungal activity; assay type: cell-based, Candida krusei
# Procedure, shortened: as §1
# [15] = highest test concentration 20 μg/mL
# [16] = methicillin-resistant S. aureus, highest test concentration 20 μg/mL
compound,measurement,setting,value
"CCCCCCCCOc1c(OC)cc(NC(C)CCCN)c2nc(C(C)(C)C)ccc12 (stereo not shown) [compound 49, N^4-(2-tert-Butyl-6-methoxy-5-(octyloxy)quinolin-8-yl)pentane-1,4-diamine]",cytotoxicity CTX,[1],"NC (NC, not cytotoxic up to 4760 ng/mL (4.76 μg/mL))"
same,IC50,"[2]; Mycobacterium intracellulare, ATCC23068, read-out: IC50 (concentration that affords 50% growth inhibition), M. intracellulare",7.43 µg/mL
same,MBC,"[2]; Mycobacterium intracellulare, ATCC23068, read-out: MBC (minimum bactericidal concentration), M. intracellulare",20 µg/mL
same,MIC,"[2]; Mycobacterium intracellulare, ATCC23068, read-out: MIC, M. intracellulare",10 µg/mL
same,IC50,"[3]; Aspergillus fumigatus, ATCC90906, read-out: A. fumigatus IC50",> 20 µg/mL
same,MFC,"[3]; Aspergillus fumigatus, ATCC90906, read-out: A. fumigatus MFC",> 20 µg/mL
same,MIC,"[3]; Aspergillus fumigatus, ATCC90906, read-out: A. fumigatus MIC",> 20 µg/mL
same,IC50,"[4]; Plasmodium falciparum, W2, 72 h, read-out: P. falciparum (W2) IC50, CQ-resistant W2 strain, 72 h",0.04 µg/mL
same,IC50,"[5]; Candida albicans, ATCC90028, read-out: C. albicans IC50",7.44 µg/mL
same,MFC,"[5]; Candida albicans, ATCC90028, read-out: C. albicans MFC",10 µg/mL
same,MIC,"[5]; Candida albicans, ATCC90028, read-out: C. albicans MIC",10 µg/mL
same,IC50,"[6]; ATCC29213, read-out: IC50 (concentration that affords 50% growth inhibition), SA",3.4 µg/mL
same,MBC,"[6]; ATCC29213, read-out: MBC (minimum bactericidal concentration), SA",10 µg/mL
same,MIC,"[6]; ATCC29213, read-out: MIC, SA",5 µg/mL
same,IC50,"[7]; read-out: L. donovani IC50, promastigotes, 48 h",5.2 µg/mL
same,IC90,"[7]; read-out: L. donovani IC90, promastigotes, 48 h",> 40 µg/mL
same,P. berghei blood-schizontocidal activity (mice cured/treated),"[8]; 10 mg/kg/day × 4, oral",active (4/6)
same,P. berghei blood-schizontocidal activity (mice cured/treated),"[8]; 25 mg/kg/day × 4, oral",curative (6/6)
same,P. berghei blood-schizontocidal activity (mice cured/treated),"[8]; 50 mg/kg/day × 4, oral",curative (6/6)
same,P. berghei blood-schizontocidal activity (mice cured/treated),"[8]; 100 mg/kg/day × 4, oral",curative (6/6)
same,P. yoelii nigeriensis blood-schizontocidal activity (mice cured/treated),"[9]; 25 mg/kg/day × 4, oral",inactive (0/6)
same,P. yoelii nigeriensis blood-schizontocidal activity (mice cured/treated),"[9]; 50 mg/kg/day × 4, oral",active (3/6)
same,P. yoelii nigeriensis blood-schizontocidal activity (mice cured/treated),"[9]; 100 mg/kg/day × 4, oral",active (4/6)
same,MIC,"[10]; Staphylococcus aureus, ATCC33591|MRSA, read-out: MIC, MRSA",5 µg/mL
same,IC50,"[11]; Cryptococcus neoformans, ATCC90113, read-out: C. neoformans IC50",2.15 µg/mL
same,MFC,"[11]; Cryptococcus neoformans, ATCC90113, read-out: C. neoformans MFC",5 µg/mL
same,MIC,"[11]; Cryptococcus neoformans, ATCC90113, read-out: C. neoformans MIC",5 µg/mL
same,IC50,"[12]; Plasmodium falciparum, D6, 72 h, read-out: P. falciparum (D6) IC50",0.053 µg/mL
"CCCCCCCCOc1c(OC)cc(NC(C)CCCNC(=O)C(N)CCCCN)c2nc(C(C)(C)C)ccc12 (stereo not shown) [compound 117, 2,6-Diamino-N-(4-(2-tert-butyl-6-methoxy-5-(octyloxy)quinolin-8-lamino)pentyl)-hexanamide]",cytotoxicity CTX,[1],"NC (NC, not cytotoxic up to 4760 ng/mL (4.76 μg/mL))"
same,"IC50 (concentration that affords 50% growth inhibition), M. intracellulare",[2]; [15],"NA (NA, no activity at the highest test concentration of 20 μg/mL)"
same,"MBC (minimum bactericidal concentration), M. intracellulare",[2]; [15],"NA (NA, no activity at the highest test concentration of 20 μg/mL)"
same,"MIC, M. intracellulare",[2]; [15],"NA (NA, no activity at the highest test concentration of 20 μg/mL)"
same,A. fumigatus IC50,[3],"NA (NA, no activity at the highest test concentration of 20 μg/mL)"
same,A. fumigatus MFC,[3],"NA (NA, no activity at the highest test concentration of 20 μg/mL)"
same,A. fumigatus MIC,[3],"NA (NA, no activity at the highest test concentration of 20 μg/mL)"
same,P. falciparum (W2) IC50,"[4]; CQ-resistant W2 strain, 72 h","NA (NA, not active)"
same,C. albicans IC50,[5],"NA (NA, no activity at the highest test concentration of 20 μg/mL)"
same,C. albicans MFC,[5],"NA (NA, no activity at the highest test concentration of 20 μg/mL)"
same,C. albicans MIC,[5],"NA (NA, no activity at the highest test concentration of 20 μg/mL)"
same,"IC50 (concentration that affords 50% growth inhibition), SA",[6]; [15],"NA (NA, no activity at the highest test concentration of 20 μg/mL)"
same,"MBC (minimum bactericidal concentration), SA",[6]; [15],"NA (NA, no activity at the highest test concentration of 20 μg/mL)"
same,"MIC, SA",[6]; [15],"NA (NA, no activity at the highest test concentration of 20 μg/mL)"
same,C. glabrata IC50,[13],"NA (NA, no activity at the highest test concentration of 20 μg/mL)"
same,C. glabrata MFC,[13],"NA (NA, no activity at the highest test concentration of 20 μg/mL)"
same,C. glabrata MIC,[13],"NA (NA, no activity at the highest test concentration of 20 μg/mL)"
same,"IC50 (concentration that affords 50% growth inhibition), MRSA",[10]; [16],"NA (NA, no activity at the highest test concentration of 20 μg/mL)"
same,"MBC (minimum bactericidal concentration), MRSA",[10]; [16],"NA (NA, no activity at the highest test concentration of 20 μg/mL)"
same,"MIC, MRSA",[10]; [16],"NA (NA, no activity at the highest test concentration of 20 μg/mL)"
same,C. krusei IC50,[14],"NA (NA, no activity at the highest test concentration of 20 μg/mL)"
same,C. krusei MFC,[14],"NA (NA, no activity at the highest test concentration of 20 μg/mL)"
same,C. krusei MIC,[14],"NA (NA, no activity at the highest test concentration of 20 μg/mL)"
same,C. neoformans IC50,[11],11.92 µg/mL
same,C. neoformans MFC,[11],>20 µg/mL
same,C. neoformans MIC,[11],>20 µg/mL
same,P. falciparum (D6) IC50,"[12]; CQ-sensitive D6 strain, 72 h","NA (NA, not active)"
